Laboratory results as given in ChEMBL document CHEMBL2375244 (J Med Chem, 2013).
Active and inactive are the calls of the source. The calls are words filed in the database; no cut-off is given here.

Tests used:
[1] = biological target: CDK4/Cyclin D3 (Homo sapiens) (UniProt P11802+P30281); test: Inhibition of human CDK4/Cyclin D3 at 0.1 uM incubated for 15 mins prior to substrate addition measured after 90 mins by P33-radiolabeled assay relative to control; format: protein-complex assay
[2] = system: A673; test: Cytotoxicity against human A673 cells after 72 hrs by resazurin/resorufin-based fluorescence assay; format: functional, cell-based; conditions: A673, 72 h
[3] = biological target: CDK1/Cyclin A (Homo sapiens) (UniProt P06493+P20248); test: Inhibition of human CDK1/Cyclin A at 0.1 uM incubated for 15 mins prior to substrate addition measured after 90 mins by P33-radiolabeled assay relative to control; format: protein-complex assay
Chain of CDK1/Cyclin A (Homo sapiens) (P06493 whole entry, looked up): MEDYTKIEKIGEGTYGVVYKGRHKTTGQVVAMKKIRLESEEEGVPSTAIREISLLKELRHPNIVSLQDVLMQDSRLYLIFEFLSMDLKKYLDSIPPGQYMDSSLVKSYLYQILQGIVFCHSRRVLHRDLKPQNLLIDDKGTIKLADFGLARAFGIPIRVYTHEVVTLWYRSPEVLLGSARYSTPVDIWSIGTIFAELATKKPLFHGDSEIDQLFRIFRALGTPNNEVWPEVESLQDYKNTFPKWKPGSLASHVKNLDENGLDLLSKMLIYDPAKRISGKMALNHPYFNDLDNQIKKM
Chain of CDK1/Cyclin A (Homo sapiens) (P20248 whole entry, looked up): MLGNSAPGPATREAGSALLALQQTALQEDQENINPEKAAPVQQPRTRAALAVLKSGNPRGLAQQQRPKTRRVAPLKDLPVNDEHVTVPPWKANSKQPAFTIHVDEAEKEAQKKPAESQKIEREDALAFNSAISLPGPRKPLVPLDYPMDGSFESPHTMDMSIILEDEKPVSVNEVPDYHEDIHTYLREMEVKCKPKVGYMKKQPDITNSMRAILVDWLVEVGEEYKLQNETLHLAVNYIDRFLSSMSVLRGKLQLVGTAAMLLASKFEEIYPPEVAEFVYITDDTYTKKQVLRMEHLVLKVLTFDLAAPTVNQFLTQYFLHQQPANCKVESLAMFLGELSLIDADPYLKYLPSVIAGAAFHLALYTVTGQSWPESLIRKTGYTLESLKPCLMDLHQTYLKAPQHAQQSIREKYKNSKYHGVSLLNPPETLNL

[4] = biological target: Cyclin-dependent kinase 4/cyclin D1 (Homo sapiens, UniProt P11802); test: Inhibition of CDK4/Cyclin D1 (unknown origin)-mediated phosphorylation of peptide substrate incubated for 15 mins prior to substrate addition measured after 90 mins by P33-radiolabeled assay; format: protein-complex assay
Chain of Cyclin-dependent kinase 4/cyclin D1 (P11802 whole entry): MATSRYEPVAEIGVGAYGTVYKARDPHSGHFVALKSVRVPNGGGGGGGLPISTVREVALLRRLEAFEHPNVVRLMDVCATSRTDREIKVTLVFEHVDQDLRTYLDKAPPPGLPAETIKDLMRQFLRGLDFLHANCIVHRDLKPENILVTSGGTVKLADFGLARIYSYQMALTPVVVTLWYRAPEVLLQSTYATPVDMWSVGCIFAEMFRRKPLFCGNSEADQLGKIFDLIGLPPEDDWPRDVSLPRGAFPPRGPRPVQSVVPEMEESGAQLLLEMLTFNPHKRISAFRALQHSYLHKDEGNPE
Chain of Cyclin-dependent kinase 4/cyclin D1 (P24385 whole entry, further chain): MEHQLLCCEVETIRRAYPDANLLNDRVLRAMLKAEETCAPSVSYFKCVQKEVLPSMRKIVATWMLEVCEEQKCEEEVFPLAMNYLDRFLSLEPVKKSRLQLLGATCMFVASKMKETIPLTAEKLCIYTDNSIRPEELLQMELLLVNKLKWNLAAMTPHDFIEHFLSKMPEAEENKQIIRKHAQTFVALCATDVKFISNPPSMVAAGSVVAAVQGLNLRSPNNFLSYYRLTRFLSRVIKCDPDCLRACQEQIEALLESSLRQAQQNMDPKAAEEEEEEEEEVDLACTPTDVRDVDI

[5] = biological target: Serine/threonine-protein kinase TAO1 (Homo sapiens) (UniProt Q7L7X3); test: Inhibition of human TAO1 at 0.1 uM incubated for 15 mins prior to substrate addition measured after 90 mins by P33-radiolabeled assay relative to control
Chain of Serine/threonine-protein kinase TAO1 (Homo sapiens) (Q7L7X3 whole entry): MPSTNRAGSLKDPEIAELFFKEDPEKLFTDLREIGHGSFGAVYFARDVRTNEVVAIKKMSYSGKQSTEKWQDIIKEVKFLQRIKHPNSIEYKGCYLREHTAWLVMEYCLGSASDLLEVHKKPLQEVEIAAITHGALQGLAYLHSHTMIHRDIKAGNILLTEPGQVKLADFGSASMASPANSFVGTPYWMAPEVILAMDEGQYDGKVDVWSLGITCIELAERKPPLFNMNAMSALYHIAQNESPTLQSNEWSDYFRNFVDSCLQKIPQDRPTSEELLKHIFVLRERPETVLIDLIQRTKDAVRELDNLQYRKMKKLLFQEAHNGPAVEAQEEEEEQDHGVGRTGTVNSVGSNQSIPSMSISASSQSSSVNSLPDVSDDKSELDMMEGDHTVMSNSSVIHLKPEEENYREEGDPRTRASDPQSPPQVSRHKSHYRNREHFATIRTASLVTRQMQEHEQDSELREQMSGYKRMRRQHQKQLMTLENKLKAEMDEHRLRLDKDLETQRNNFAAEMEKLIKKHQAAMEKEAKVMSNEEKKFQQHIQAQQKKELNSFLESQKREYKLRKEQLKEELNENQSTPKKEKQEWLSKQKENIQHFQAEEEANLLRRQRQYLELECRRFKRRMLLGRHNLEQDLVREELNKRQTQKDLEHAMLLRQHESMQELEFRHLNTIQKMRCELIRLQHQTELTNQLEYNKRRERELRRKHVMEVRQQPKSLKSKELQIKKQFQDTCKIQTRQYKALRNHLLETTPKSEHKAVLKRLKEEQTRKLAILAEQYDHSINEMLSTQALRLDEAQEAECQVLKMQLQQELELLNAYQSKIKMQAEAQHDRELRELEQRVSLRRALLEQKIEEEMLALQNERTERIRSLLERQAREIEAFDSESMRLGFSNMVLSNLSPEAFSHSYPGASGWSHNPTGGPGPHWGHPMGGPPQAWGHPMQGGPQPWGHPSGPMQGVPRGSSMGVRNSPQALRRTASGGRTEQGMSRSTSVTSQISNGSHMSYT

[6] = biological target: CDK9/cyclin T1 (Homo sapiens) (UniProt O60563+P50750); test: Inhibition of human CDK9/CyclinT1 at 0.1 uM incubated for 15 mins prior to substrate addition measured after 90 mins by P33-radiolabeled assay relative to control; format: protein-complex assay
Outline: (§1)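 Kinome profiling (339-kinase panel) by a contract lab using a P33-radiolabel assay. Each kinase was tested at a single compound concentration of 0.1 μM, in duplicate, with ATP at 10 μM.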

[7] = biological target: T1, Cyclin-dependent kinase 5/CDK5 activator 1 (Homo sapiens) (UniProt Q00535+Q15078); test: Inhibition of human CDK5/P35 at 0.1 uM incubated for 15 mins prior to substrate addition measured after 90 mins by P33-radiolabeled assay relative to control; format: protein-complex assay
T1 sequence (Q00535 whole entry): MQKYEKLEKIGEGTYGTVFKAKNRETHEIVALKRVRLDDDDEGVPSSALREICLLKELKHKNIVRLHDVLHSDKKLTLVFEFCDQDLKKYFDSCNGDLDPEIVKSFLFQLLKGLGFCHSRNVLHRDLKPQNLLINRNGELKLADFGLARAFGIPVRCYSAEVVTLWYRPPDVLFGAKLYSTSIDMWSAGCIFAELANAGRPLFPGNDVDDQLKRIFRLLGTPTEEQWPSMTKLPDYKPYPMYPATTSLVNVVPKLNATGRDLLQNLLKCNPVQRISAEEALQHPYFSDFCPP
T1 sequence (Q15078 99-307 partner limits assumed): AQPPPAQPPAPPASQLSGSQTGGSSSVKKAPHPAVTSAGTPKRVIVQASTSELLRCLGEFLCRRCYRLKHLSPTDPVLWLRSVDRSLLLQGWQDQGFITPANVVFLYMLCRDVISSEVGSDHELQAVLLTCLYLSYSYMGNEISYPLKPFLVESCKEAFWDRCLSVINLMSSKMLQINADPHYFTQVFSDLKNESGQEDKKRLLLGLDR

[8] = biological target: Cyclin-dependent kinase 2 (Homo sapiens) (UniProt P24941); test: Inhibition of CDK2-mediated Rb phosphorylation at Ser 807/811 in human NCI-H929 cells at […] after 24 hrs by immunoblotting analysis; format: cell-based
[9] = system: U-266; test: Cytotoxicity against human U266 cells after 72 hrs by resazurin/resorufin-based fluorescence assay; format: functional, cell-based; conditions: U-266, 72 h
[10] = biological target: T2, CDK2/Cyclin A2 (Homo sapiens, UniProt P24941); test: Inhibition of human CDK2/Cyclin A2 using PKTPKKAKKL as substrate by fluorescence assay; format: protein-complex assay
[11] = biological target: CDK9/Cyclin K (Homo sapiens, UniProt P50750); test: Inhibition of CDK9/Cyclin K (unknown origin)-mediated phosphorylation of peptide substrate incubated for 15 mins prior to substrate addition measured after 90 mins by P33-radiolabeled assay; format: protein-complex assay
Outline: (§2)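 Radiometric (P33) kinase assay run by a contract lab on CDK–cyclin complexes. Inhibitor tested in duplicate at 0.05 nM to 1000 nM with ATP at 10 μM. […] For the in-house assays, IC50 was obtained by Hill-equation fitting.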

[12] = Cytotoxicity against human NCI-H929 cells after 72 hrs by resazurin/resorufin-based fluorescence assay; format: functional, cell-based; conditions: NCI-H929, 72 h
[13] = biological target: CDK9/Cyclin K (Homo sapiens) (UniProt P50750+O75909); test: Inhibition of human CDK9/Cyclin K at 0.1 uM incubated for 15 mins prior to substrate addition measured after 90 mins by P33-radiolabeled assay relative to control; format: protein-complex assay; outline: as §1
[14] = system: A673; test: Induction of apoptosis in human A673 cells assessed as caspase-3 activation after 24 hrs by luminescence assay; format: functional, cell-based; conditions: A673, 24 h
Outline: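 Caspase-3/7 activation measured with a Caspase-Glo 3/7 luminescent assay. Cells were plated as for the high-throughput viability assay and exposed for 24 h to serial dilutions. EC50 was obtained from the dose-response.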

[15] = biological target: CDK1/Cyclin A (Homo sapiens, UniProt P06493); test: Inhibition of CDK1/Cyclin A (unknown origin)-mediated phosphorylation of peptide substrate incubated for 15 mins prior to substrate addition measured after 90 mins by P33-radiolabeled assay; format: protein-complex assay
Chain of CDK1/Cyclin A (P06493 whole entry): as the sequence (P06493 whole entry, looked up) above
Chain of CDK1/Cyclin A (P20248 whole entry, further chain): as the sequence (P20248 whole entry, looked up) above

[16] = system: SK-UT-1; test: Cytotoxicity against human SK-UT-1 cells after 72 hrs by resazurin/resorufin-based fluorescence assay; format: functional, cell-based; conditions: SK-UT-1, 72 h
[17] = biological target: T1, Cyclin-dependent kinase 5/CDK5 activator 1 (Homo sapiens); test: Inhibition of human CDK5/P25 at 0.1 uM incubated for 15 mins prior to substrate addition measured after 90 mins by P33-radiolabeled assay relative to control; format: protein-complex assay
[18] = biological target: Dual specificity protein kinase CLK2 (Homo sapiens) (UniProt P49760); test: Inhibition of human CLK2 at 0.1 uM incubated for 15 mins prior to substrate addition measured after 90 mins by P33-radiolabeled assay relative to control
Chain of Dual specificity protein kinase CLK2 (Homo sapiens) (P49760 whole entry, looked up): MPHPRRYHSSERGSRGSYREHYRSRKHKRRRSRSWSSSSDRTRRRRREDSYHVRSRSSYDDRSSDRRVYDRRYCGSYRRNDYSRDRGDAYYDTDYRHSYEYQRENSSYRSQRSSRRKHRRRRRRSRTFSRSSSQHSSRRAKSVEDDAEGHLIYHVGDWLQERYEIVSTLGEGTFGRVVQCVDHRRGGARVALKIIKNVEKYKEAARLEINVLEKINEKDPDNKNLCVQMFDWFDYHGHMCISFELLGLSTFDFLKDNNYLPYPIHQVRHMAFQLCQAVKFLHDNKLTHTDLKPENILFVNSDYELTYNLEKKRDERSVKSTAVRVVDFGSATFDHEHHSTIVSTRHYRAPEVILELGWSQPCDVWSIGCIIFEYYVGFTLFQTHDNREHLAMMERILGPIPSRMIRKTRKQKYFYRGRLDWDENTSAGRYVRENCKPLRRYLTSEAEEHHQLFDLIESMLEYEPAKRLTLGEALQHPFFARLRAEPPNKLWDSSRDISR

[19] = biological target: Cyclin-dependent kinase 2/cyclin E1 (Homo sapiens) (UniProt P24864+P24941); test: Inhibition of human CDK2/Cyclin E at 0.1 uM incubated for 15 mins prior to substrate addition measured after 90 mins by P33-radiolabeled assay relative to control; format: protein-complex assay
[20] = biological target: CDK2/Cyclin A2 (Homo sapiens) (UniProt P24941+P20248); test: Inhibition of human CDK2/Cyclin A at 0.1 uM incubated for 15 mins prior to substrate addition measured after 90 mins by P33-radiolabeled assay relative to control; format: protein-complex assay
[21] = system: NCI-H929; test: Induction of apoptosis in human NCI-H929 cells assessed as increase in cleaved caspase-3 level at […] after 24 hrs by FACS flow cytometric analysis relative to control; format: functional
[22] = biological target: T2, CDK2/Cyclin A2; test: Inhibition of human CDK2/Cyclin A2 using PKTPKKAKKL as substrate by P33-radiolabeled assay; format: protein-complex assay; outline: as §2
[23] = biological target: Cyclin-dependent kinase 4/cyclin D1 (Homo sapiens) (UniProt P11802+P24385); test: Inhibition of human CDK4/Cyclin D1 at 0.1 uM incubated for 15 mins prior to substrate addition measured after 90 mins by P33-radiolabeled assay relative to control; format: protein-complex assay
[24] = system: T47D; test: Cytotoxicity against human T47D cells after 72 hrs by resazurin/resorufin-based fluorescence assay; format: functional, cell-based
[25] = system: MDA-MB-231; test: Cytotoxicity against human MDA-MB-231 cells after 72 hrs by resazurin/resorufin-based fluorescence assay; format: functional, cell-based; conditions: MDA-MB-231, 72 h
[26] = system: SW872; test: Cytotoxicity against human SW872 cells after 72 hrs by resazurin/resorufin-based fluorescence assay; format: functional, cell-based; conditions: SW872, 72 h
[27] = Cytotoxicity against mouse GC-1 cells after 72 hrs by MTT assay; format: functional, cell-based; conditions: GC-1, 72 h
Outline: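 Cells kept in RPMI or DMEM with 10% FBS at 37 °C, 5% CO₂ and allowed to attach overnight; 72 h with increasing inhibitor concentrations; then 1 mg/mL MTT for 3 h, DMSO solubilisation, OD read at 540 nm. Testis lines had culture conditions adapted to them. Dose-response in triplicate, 9 concentrations between 0.02 and 100 μM, averaged.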

[28] = biological target: Cyclin-dependent kinase 5/CDK5 activator 1 (Homo sapiens, UniProt Q00535); test: Inhibition of CDK5/P25 (unknown origin)-mediated phosphorylation of peptide substrate incubated for 15 mins prior to substrate addition measured after 90 mins by P33-radiolabeled assay; format: protein-complex assay
Chain of Cyclin-dependent kinase 5/CDK5 activator 1 (Q00535 whole entry): as the sequence (Q00535 whole entry) above
Chain of Cyclin-dependent kinase 5/CDK5 activator 1 (Q15078 whole entry, further chain): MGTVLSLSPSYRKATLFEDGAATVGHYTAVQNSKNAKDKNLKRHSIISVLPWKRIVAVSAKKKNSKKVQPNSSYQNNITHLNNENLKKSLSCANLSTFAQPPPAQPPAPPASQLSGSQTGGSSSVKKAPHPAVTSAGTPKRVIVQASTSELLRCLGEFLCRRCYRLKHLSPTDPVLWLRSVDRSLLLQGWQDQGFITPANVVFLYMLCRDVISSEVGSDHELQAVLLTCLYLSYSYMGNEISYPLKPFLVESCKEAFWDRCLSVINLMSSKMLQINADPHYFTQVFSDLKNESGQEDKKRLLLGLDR

Nc1nc(Nc2ccc(S(N)(=O)=O)cc2)sc1C(=O)c1ccccc1[N+](=O)[O-]
inhibition [1]: 80% | IC50 [2]: 270 nM | inhibition [3]: 70% | IC50 [4]: 4 nM | inhibition [5]: 60% | inhibition [6]: 90% | inhibition [7]: 90% | inhibition [8]: Active | IC50 [9]: 1800 nM | IC50 [10]: 20 nM | IC50 [11]: 13 nM | IC50 [12]: 1600 nM | inhibition [13]: 80% | EC50 [14]: 410 nM | IC50 [15]: 7.6 nM | IC50 [16]: 1400 nM | inhibition [17]: 90% | inhibition [18]: 60% | inhibition [19]: 90% | inhibition [20]: 90% | Activity [21]: 26% | IC50 [22]: 1.5 nM | inhibition [23]: 80% | IC50 [24]: 500 nM | IC50 [25]: 1500 nM | IC50 [26]: 6900 nM | IC50 [27]: 20000 nM | IC50 [28]: 1.5 nM
